Reference: ChEMBL document CHEMBL1649304, “Efficacy of posaconazole as treatment and prophylaxis against Fusarium solani” (Antimicrob Agents Chemother, 2010)
Converted amounts (≈) assume the structure as drawn. The source made the active and inactive calls. No cut-off for these calls is given here.

Assays:
[1] = tested on: Fusarium solani; assay: Antifungal activity against inoculum of 1x10^4 conidia/ml Fusarium solani isolate 95-2478 after 24 hrs by XTT assay; type: functional, organism-based; conditions: isolate 95-2478, 24 h
Procedure, shortened: (§1)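 Isolate 95-2478 conidia were grown 10 days at 37°C on potato dextrose agar. They were exposed in microtiter trays to posaconazole (DMSO stock; final 0 to 8 μg/ml) in RPMI with 2% glucose and 0.165 M MOPS, pH 7.0. Incubation ran 24 or 48 h, and XTT reduction was read at 492 nm in triplicate. Absorbance was expressed as percent of growth control, and IC50/IC90 came from a four-parameter inhibitory sigmoid fit.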

[2] = tested on: Fusarium solani; assay: Antifungal activity against inoculum of 1x10^4 conidia/ml Fusarium solani isolate 95-2478 after 48 hrs by XTT assay; type: functional, organism-based; conditions: isolate 95-2478, 48 h; procedure, shortened: as §1
[3] = tested on: Fusarium solani; assay: Antifungal activity against inoculum of 1x10^5 conidia/ml Fusarium solani isolate 95-2478 after 24 hrs by XTT assay; type: functional, organism-based; conditions: isolate 95-2478, 24 h; procedure, shortened: as §1
[4] = tested on: Fusarium solani; assay: Antifungal activity against inoculum of 1x10^5 conidia/ml Fusarium solani isolate 95-2478 after 48 hrs by XTT assay; type: functional, organism-based; conditions: isolate 95-2478, 48 h; procedure, shortened: as §1
[5] = Drug concentration in uninfected nonimmunosppressed ICR mouse serum at 50 mg/kg, po BID after 4 hrs; type: ADME, organism-based; parameters: dose 50 mg/kg, route oral; conditions: read-out: Drug uptake
Procedure, shortened: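 Uninfected, nonimmunosuppressed mice received 5 oral-gavage BID doses, and serum was taken 4 h after the last dose. Serum (100 μl, duplicate) was placed in wells cut in potato dextrose agar seeded with Candida kefyr ATCC 66028 at 1 × 10^4 cells/ml. Inhibition zones were measured after 48 h, and concentration was interpolated from a standard curve.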

[6] = tested on: Fusarium solani; assay: Antifungal activity against high inoculum 2.9 x 10^6 conidia/animal Fusarium solani infected in ICR mouse assessed as rate of survival at 6.25 mg/kg, po BID treated after 12 hrs of inoculation; type: functional, organism-based; parameters: dose 6.25 mg/kg
Procedure, shortened: (§2)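 Neutropenic ICR mice (5-fluorouracil 150 mg/kg i.v., day −1) were infected i.v. with F. solani 95-2478 conidia. Posaconazole oral suspension was gavaged BID starting 12 h postinoculation and continued to day 9, then mice were followed off therapy to day 15. Moribund mice were euthanized and death was recorded the next day. Median and percent survival come from Kaplan-Meier curves versus untreated controls.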

[7] = tested on: Fusarium solani; assay: Antifungal activity against high inoculum 2.9 x 10^6 conidia/animal Fusarium solani infected in ICR mouse assessed as rate of survival at 12.5 mg/kg, po BID treated after 12 hrs of inoculation; type: functional, organism-based; parameters: dose 12.5 mg/kg; procedure, shortened: as §2
[8] = tested on: Fusarium solani; assay: Antifungal activity against high inoculum 2.9 x 10^6 conidia/animal Fusarium solani infected in ICR mouse assessed as rate of survival at 25 mg/kg, po BID treated after 12 hrs of inoculation; type: functional, organism-based; parameters: dose 25 mg/kg; procedure, shortened: as §2
[9] = tested on: Fusarium solani; assay: Antifungal activity against high inoculum 2.9 x 10^6 conidia/animal Fusarium solani infected in ICR mouse assessed as rate of survival at 50 mg/kg, po BID treated after 12 hrs of inoculation; type: functional, organism-based; parameters: dose 50 mg/kg; procedure, shortened: as §2
[10] = tested on: Fusarium solani; assay: Antifungal activity against inoculum range 6.5 x 10^5 to 6.8 x 10^5 conidia/animal Fusarium solani infected in ICR mouse assessed as rate of survival at 6.25 mg/kg, po BID treated after 12 hrs of inoculation; type: functional, organism-based; parameters: dose 6.25 mg/kg; procedure, shortened: as §2
[11] = tested on: Fusarium solani; assay: Antifungal activity against inoculum range 6.5 x 10^5 to 6.8 x 10^5 conidia/animal Fusarium solani infected in ICR mouse assessed as rate of survival at 12.5 mg/kg, po BID treated after 12 hrs of inoculation; type: functional, organism-based; parameters: dose 12.5 mg/kg; procedure, shortened: as §2
[12] = tested on: Fusarium solani; assay: Antifungal activity against inoculum range 6.5 x 10^5 to 6.8 x 10^5 conidia/animal Fusarium solani infected in ICR mouse assessed as rate of survival at 25 mg/kg, po BID treated after 12 hrs of inoculation; type: functional, organism-based; parameters: dose 25 mg/kg; procedure, shortened: as §2
[13] = tested on: Fusarium solani; assay: Antifungal activity against inoculum range 6.5 x 10^5 to 6.8 x 10^5 conidia/animal Fusarium solani infected in ICR mouse assessed as rate of survival at 50 mg/kg, po BID treated after 12 hrs of inoculation; type: functional, organism-based; parameters: dose 50 mg/kg; procedure, shortened: as §2
[14] = tested on: Fusarium solani; assay: Antifungal activity against inoculum range 7.7 x 10^4 to 7.8 x 10^4 conidia/animal Fusarium solani infected in ICR mouse assessed as rate of survival at 6.25 mg/kg, po BID treated after 12 hrs of inoculation; type: functional, organism-based; parameters: dose 6.25 mg/kg; procedure, shortened: as §2
[15] = tested on: Fusarium solani; assay: Antifungal activity against inoculum range 7.7 x 10^4 to 7.8 x 10^4 conidia/animal Fusarium solani infected in ICR mouse assessed as rate of survival at 12.5 mg/kg, po BID treated after 12 hrs of inoculation; type: functional, organism-based; parameters: dose 12.5 mg/kg; procedure, shortened: as §2
[16] = tested on: Fusarium solani; assay: Antifungal activity against inoculum range 7.7 x 10^4 to 7.8 x 10^4 conidia/animal Fusarium solani infected in ICR mouse assessed as rate of survival at 25 mg/kg, po BID treated after 12 hrs of inoculation; type: functional, organism-based; parameters: dose 25 mg/kg; procedure, shortened: as §2
[17] = tested on: Fusarium solani; assay: Antifungal activity against inoculum range 7.7 x 10^4 to 7.8 x 10^4 conidia/animal Fusarium solani infected in ICR mouse assessed as rate of survival at 50 mg/kg, po BID treated after 12 hrs of inoculation; type: functional, organism-based; parameters: dose 50 mg/kg; procedure, shortened: as §2
[18] = tested on: Fusarium solani; assay: Antifungal activity against high inoculum 2.9 x 10^6 conidia/animal Fusarium solani infected in ICR mouse assessed as bacterial count in kidney tissue at 6.25 mg/kg, po BID treated after 12 hrs of inoculation; type: functional
Procedure, shortened: (§3)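 Outbred ICR mice were made neutropenic with 5-fluorouracil 150 mg/kg i.v. 1 day before i.v. infection with F. solani isolate 95-2478 conidia (0.2 ml). Posaconazole oral suspension was given by gavage BID from 12 h after inoculation until day 9. Kidneys from moribund animals were homogenized and plated on potato dextrose agar, and CFU/g was counted after 48 h. Group medians were compared with untreated controls by Mann-Whitney.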

[19] = tested on: Fusarium solani; assay: Antifungal activity against high inoculum 2.9 x 10^6 conidia/animal Fusarium solani infected in ICR mouse assessed as bacterial count in kidney tissue at 12.5 mg/kg, po BID treated after 12 hrs of inoculation; type: functional; procedure, shortened: as §3
[20] = tested on: Fusarium solani; assay: Antifungal activity against high inoculum 2.9 x 10^6 conidia/animal Fusarium solani infected in ICR mouse assessed as bacterial count in kidney tissue at 25 mg/kg, po BID treated after 12 hrs of inoculation; type: functional; procedure, shortened: as §3
[21] = tested on: Fusarium solani; assay: Antifungal activity against high inoculum 2.9 x 10^6 conidia/animal Fusarium solani infected in ICR mouse assessed as bacterial count in kidney tissue at 50 mg/kg, po BID treated after 12 hrs of inoculation; type: functional; procedure, shortened: as §3

With `CC[C@@H]([C@H](C)O)n1ncn(-c2ccc(N3CCN(c4ccc(OC[C@@H]5CO[C@@](Cn6cncn6)(c6ccc(F)cc6F)C5)cc4)CC3)cc2)c1=O` [POSACONAZOLE] as the compound, how does the IC50 [1] read?
Its IC50 is 1.7 µg/mL (≈ 2.43 µM).

What about the IC90 [1] of the same compound?
The IC90 was 4.1 µg/mL (≈ 5.85 µM).

What about the IC50 [2] of the same compound?
Its IC50 is 4.7 µg/mL (≈ 6.71 µM).

And the IC90 [2]?
Its IC90 is over 8 µg/mL.

And the IC90 [3]?
The IC90 was 7.2 µg/mL (≈ 10.3 µM).

And the IC90 ([3]; read-out: IC90)?
The IC90 was over 8 µg/mL.

And the IC50 [4]?
Its IC50 is over 8 µg/mL.

And the IC90 [4]?
The IC90 was over 8 µg/mL.

And the concentration at 4 h [5]?
The concentration at 4 h was 5300 ng/mL.

What about the Activity [6] of the same compound?
Its Activity is “Active”.

And the Activity [7]?
The Activity was “Active”.

And the Activity [8]?
Its Activity is “Active”.

And the Activity [9]?
The Activity was “Active”.

And the Activity [10]?
The Activity was “Active”.

And the Activity [11]?
The Activity was “Active”.

What about the Activity [12] of the same compound?
Its Activity is “Active”.

And the Activity [13]?
The Activity was “Active”.

What about the Activity [14] of the same compound?
Its Activity is “Active”.

And the Activity [15]?
The Activity was “Active”.

And the Activity [16]?
The Activity was “Active”.

What about the Activity [17] of the same compound?
The Activity was “Active”.

What about the log10CFU/g [18] of the same compound?
The log10CFU/g was 5.6.

And the log10CFU/g [19]?
Its log10CFU/g is 5.3.

What about the log10CFU/g [20] of the same compound?
The log10CFU/g was 5.3.

And the log10CFU/g [21]?
Its log10CFU/g is 5.2.
